# Reference: ChEMBL document CHEMBL1140069, “In vitro antifungal activity of polyfunctionalized 2-(hetero)arylquinolines prepared through imino Diels-Alder reactions” (2008)
# What was measured:
# Assay type in all cases: functional
# Candida albicans [1] = test: Antimicrobial activity against Candida albicans C129 isolate at 100 ug/ml after 24 hrs
# Procedure, shortened: (§1)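 Growth-inhibition microplate test. Strains are grown on Sabouraud-chloramphenicol agar for 48 h at 30 °C, and inoculum is added to RPMI-1640 containing compound at a final 100–6.25, with DMSO ≤2%. Each strain has a growth control (same DMSO, no compound) and a sterility control.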
# Nakaseomyces glabratus [2] = test: Antimicrobial activity against Candida glabrata C115 isolate at 6.25 ug/ml after 24 hrs
# Procedure, shortened: (§2)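 Percent growth inhibition in 96-well microplates. Compound stocks in DMSO (≤2%) were diluted in RPMI-1640 to final 100–6.25 µg/mL, and 100 µL inoculum was added (final 200 µL). Controls were a growth well (inoculum with matching DMSO, no compound) and a sterility well (no inoculum). Inhibition was calculated against growth and sterility wells.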
# Nakaseomyces glabratus [3] = test: Antimicrobial activity against Candida glabrata C115 isolate at 25 ug/ml after 24 hrs; procedure, shortened: as §2
# Nakaseomyces glabratus [4] = test: Antimicrobial activity against Candida glabrata C115 isolate at 12.5 ug/ml after 24 hrs; procedure, shortened: as §1
# Candida albicans [5] = test: Antimicrobial activity against Candida albicans C126 isolate at 50 ug/ml after 24 hrs; procedure, shortened: as §1
# Candida tropicalis [6] = test: Antimicrobial activity against Candida tropicalis C131 isolate at 50 ug/ml after 24 hrs; procedure, shortened: as §2
# Candida albicans [7] = test: Antimicrobial activity against Candida albicans C130 isolate at 100 ug/ml after 24 hrs; procedure, shortened: as §1
# Candida albicans [8] = test: Antimicrobial activity against Candida albicans C126 isolate at 25 ug/ml after 24 hrs; procedure, shortened: as §1
# Candida parapsilosis [9] = test: Antimicrobial activity against Candida parapsilosis C124 isolate at 100 ug/ml after 24 hrs; details: Lodderomyces parapsilosis; procedure, shortened: as §2
# Candida albicans [10] = test: Antimicrobial activity against Candida albicans C127 isolate at 100 ug/ml after 24 hrs; details: C127, 24 h; procedure, shortened: as §1
# Candida albicans [11] = test: Antimicrobial activity against Candida albicans C130 isolate at 50 ug/ml after 24 hrs; procedure, shortened: as §1
# Candida albicans [12] = test: Antimicrobial activity against Candida albicans C129 isolate at 50 ug/ml after 24 hrs; procedure, shortened: as §1
# Candida albicans [13] = test: Antimicrobial activity against Candida albicans C126 isolate at 12.5 ug/ml after 24 hrs; procedure, shortened: as §1
# Candida tropicalis [14] = test: Antimicrobial activity against Candida tropicalis C131 isolate at 12.5 ug/ml after 24 hrs; procedure, shortened: as §2
# Candida albicans [15] = test: Antimicrobial activity against Candida albicans C129 isolate at 6.25 ug/ml after 24 hrs; procedure, shortened: as §1
# Candida albicans [16] = test: Antimicrobial activity against Candida albicans C128 isolate at 6.25 ug/ml after 24 hrs; procedure, shortened: as §1
# Pichia kudriavzevii = test: Antimicrobial activity against Candida krusei C117 isolate at 6.25 ug/ml after 24 hrs; procedure, shortened: as §2
# Nakaseomyces glabratus [17] = test: Antimicrobial activity against Candida glabrata C115 isolate at 100 ug/ml after 24 hrs; procedure, shortened: as §1
# Candida tropicalis [18] = test: Antimicrobial activity against Candida tropicalis C131 isolate at 6.25 ug/ml after 24 hrs; procedure, shortened: as §2
# Candida albicans [19] = test: Antimicrobial activity against Candida albicans C126 isolate at 100 ug/ml after 24 hrs; procedure, shortened: as §1
# Candida albicans [20] = test: Antimicrobial activity against Candida albicans C130 isolate at 12.5 ug/ml after 24 hrs; procedure, shortened: as §1
# Candida albicans [21] = test: Antimicrobial activity against Candida albicans C127 isolate at 25 ug/ml after 24 hrs; details: C127, 24 h; procedure, shortened: as §1
# Candida albicans [22] = test: Antimicrobial activity against Candida albicans C129 isolate at 25 ug/ml after 24 hrs; procedure, shortened: as §1
# Candida parapsilosis [23] = test: Antimicrobial activity against Candida parapsilosis C124 isolate at 25 ug/ml after 24 hrs; details: Lodderomyces parapsilosis; procedure, shortened: as §2
# Nakaseomyces glabratus [24] = test: Antimicrobial activity against Candida glabrata C115 isolate at 50 ug/ml after 24 hrs; procedure, shortened: as §2
# Candida albicans [25] = test: Antimicrobial activity against Candida albicans C130 isolate at 6.25 ug/ml after 24 hrs; procedure, shortened: as §1
# Candida albicans [26] = test: Antimicrobial activity against Candida albicans C127 isolate at 50 ug/ml after 24 hrs; details: C127, 24 h; procedure, shortened: as §1
SMILES,inhibition at 100 µg/mL (Candida albicans [1]) [%],inhibition at 6.25 µg/mL (Nakaseomyces glabratus [2]) [%],inhibition at 25 µg/mL (Nakaseomyces glabratus [3]) [%],inhibition at 12.5 µg/mL (Nakaseomyces glabratus [4]) [%],inhibition at 50 µg/mL (Candida albicans [5]) [%],inhibition at 50 µg/mL (Candida tropicalis [6]) [%],inhibition at 100 µg/mL (Candida albicans [7]) [%],inhibition at 25 µg/mL (Candida albicans [8]) [%],inhibition at 100 µg/mL (Candida parapsilosis [9]) [%],inhibition at 100 µg/mL (Candida albicans [10]) [%],inhibition at 50 µg/mL (Candida albicans [11]) [%],inhibition at 50 µg/mL (Candida albicans [12]) [%],inhibition at 12.5 µg/mL (Candida albicans [13]) [%],inhibition at 12.5 µg/mL (Candida tropicalis [14]) [%],inhibition at 6.25 µg/mL (Candida albicans [15]) [%],inhibition at 6.25 µg/mL (Candida albicans [16]) [%],inhibition at 6.25 µg/mL (Pichia kudriavzevii) [%],inhibition at 100 µg/mL (Nakaseomyces glabratus [17]) [%],inhibition at 6.25 µg/mL (Candida tropicalis [18]) [%],inhibition at 100 µg/mL (Candida albicans [19]) [%],other results
c1ccc2nc(-c3ccncc3)ccc2c1,85,0,4,1,32,75,84,0,55,80,84,82,0,54,0,0,0,75,22,69,inhibition at 12.5 µg/mL (Candida albicans [20]): 2%; inhibition at 25 µg/mL (Candida albicans [21]): 0%; inhibition at 25 µg/mL (Candida albicans [22]): 50%; inhibition at 25 µg/mL (Candida parapsilosis [23]): 0%; inhibition at 50 µg/mL (Nakaseomyces glabratus [24]): 4%; inhibition at 6.25 µg/mL (Candida albicans [25]): 0%; inhibition at 50 µg/mL (Candida albicans [26]): 65%
Cc1cc(-c2ccncc2)nc2ccccc12,85,0,4,1,32,75,84,0,55,80,84,82,0,54,0,0,0,75,22,69,inhibition at 12.5 µg/mL (Candida albicans [20]): 2%; inhibition at 25 µg/mL (Candida albicans [21]): 0%; inhibition at 25 µg/mL (Candida albicans [22]): 50%; inhibition at 25 µg/mL (Candida parapsilosis [23]): 0%; inhibition at 50 µg/mL (Nakaseomyces glabratus [24]): 4%; inhibition at 6.25 µg/mL (Candida albicans [25]): 0%; inhibition at 50 µg/mL (Candida albicans [26]): 65%
